# Bioassay records as filed in PubChem.
# PostGolgi yeast: growth inhibition of a yeast mutant, post-Golgi transport screen; post-Golgi transport phenotypic cell assay; inhibition, % at 10 µM; hit rate 0.9% among 98,000; AID 739;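 further: yeast cells grown in 1536-well plates; yeast grown about 18 h at 30C before absorbance read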
# E coli WT exp: blocks growth of wild type E. coli BW25113; OD600 absorbance; growth inhibition, % at 100 µM; hit rate 0.15% among 98,000; AID 710;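 active means growth inhibition above about 50% at one test dose, limit read from the data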;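 further: growth measured after 20 h incubation at 37 °C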
# Cav3 T inh: human Cav3.2 channel inhibition, primary screen | Cav3.2-expressing cells, Fluo-4 calcium fluorescence FDSS; active compounds read low | hit rate 4% among 100,000 | B-score at 10 µM | AID 449739;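 active means single-dose well whose peak fluorescence ratio is a statistical outlier from its plate by either plate-standardised score or position-corrected B-score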
# Ecoli tolC: E. coli tolC mutant growth inhibition. AID 573. E. coli BW25113 tolC mutant growth, OD615. hit rate 2.2% among 65,000. growth inhibition, % at 10 µM (by protocol);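 active means growth inhibition at or above a cutoff equal to the mean over every tested compound plus 3 SD, cut at about 60% in these data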;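 further: growth measured after 20 h incubation at 37 °C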
#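 Test system – E. coli BW25113 ΔtolC::kan, tolC deletion mutant strain · Detection – OD at 615 nm · Buffer or medium – LB with kanamycin 50 µg/mL · Times – 20 h compound exposure of bacteria at 37 °C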
# PostGolgi ctrl: growth of the yeast control strain, post-Golgi counter-screen. efflux-deficient yeast background strain, growth absorbance A615, 16 h. inhibition, % at 10 µM. hit rate 5% among 98,000. AID 738
# Pyk2 oligo antag: Pyk2 (human) oligomerization antagonism. hit rate 0.83% among 99,000. AID 1347419. Q293 cells, Pyk2 FERM NanoBiT luminescence; active compounds read low. z-score (the deposit names both 25 µM and 10 µM);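 active means Z-score of -3 or lower, scaled per plate to the spread of control and sample wells; inactive means z-score above -3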;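 further: negative z-score means lost luminescence so less FERM oligomerization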
# Target sequence (Q14289 whole entry, looked up): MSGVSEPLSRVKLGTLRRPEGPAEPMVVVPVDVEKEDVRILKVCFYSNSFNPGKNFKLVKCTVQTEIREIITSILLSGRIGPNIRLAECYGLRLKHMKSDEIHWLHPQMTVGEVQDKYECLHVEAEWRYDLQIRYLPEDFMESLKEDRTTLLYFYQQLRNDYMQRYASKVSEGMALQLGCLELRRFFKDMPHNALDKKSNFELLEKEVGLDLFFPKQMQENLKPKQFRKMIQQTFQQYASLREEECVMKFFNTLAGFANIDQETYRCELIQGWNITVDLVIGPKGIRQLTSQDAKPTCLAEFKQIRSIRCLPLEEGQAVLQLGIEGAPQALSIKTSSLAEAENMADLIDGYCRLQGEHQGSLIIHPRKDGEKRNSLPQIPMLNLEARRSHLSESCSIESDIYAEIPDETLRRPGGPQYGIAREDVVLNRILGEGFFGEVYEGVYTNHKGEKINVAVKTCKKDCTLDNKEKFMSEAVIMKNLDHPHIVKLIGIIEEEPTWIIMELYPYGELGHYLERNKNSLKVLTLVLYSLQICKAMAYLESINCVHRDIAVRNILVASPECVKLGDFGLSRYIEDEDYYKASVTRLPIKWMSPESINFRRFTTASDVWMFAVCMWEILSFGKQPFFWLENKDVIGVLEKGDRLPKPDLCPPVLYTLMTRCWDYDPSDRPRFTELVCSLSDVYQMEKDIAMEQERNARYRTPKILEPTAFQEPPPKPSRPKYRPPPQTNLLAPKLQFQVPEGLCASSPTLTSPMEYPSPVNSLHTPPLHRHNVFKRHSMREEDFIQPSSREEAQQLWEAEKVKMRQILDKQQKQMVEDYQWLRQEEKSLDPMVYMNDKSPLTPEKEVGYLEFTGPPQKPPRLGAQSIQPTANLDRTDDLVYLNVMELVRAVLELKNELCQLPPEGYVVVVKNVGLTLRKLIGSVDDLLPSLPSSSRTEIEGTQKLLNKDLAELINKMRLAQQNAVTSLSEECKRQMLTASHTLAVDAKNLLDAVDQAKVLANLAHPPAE
# * = called active by the depositor; . = not tested or not shown. Only some compounds are listed: those with a hit (about 8.7% of all), similar ones and a draw of the others. Unless noted, no stated cut-off is given here; in the data, active means inhibition above about 30%; inactive means the rest.
SMILES,PostGolgi yeast,E coli WT exp,Cav3 T inh,Ecoli tolC,PostGolgi ctrl,Pyk2 oligo antag
CCN(CCCNC(=O)COc1cc(=O)n(CC)c2ccccc12)Cc1ccccc1,-8,-3,0.1,16,38*,0.97
Cc1cc(O)c(-c2cc(C(=O)NCc3ccc4c(c3)OCO4)[nH]n2)cc1C,-8,-3,0.16,-16,7,0.42
Cc1cc(F)ccc1S(=O)(=O)Nc1ccccc1C(=O)Nc1ccccc1N1CCOCC1,-18,-18,-5.9*,.,19,-1.5
CC1CCN(C(=O)c2[nH]cnc2C(=O)N[C@@H](C)C(=O)OCc2ccccc2)CC1,.,.,1.2,.,.,.
COC(=O)c1ccccc1NC(=O)N1CCN(S(=O)(=O)c2ccc(Cl)cc2)CC1,3,4,-1.5,25,43*,-0.8
Cc1noc(C)c1S(=O)(=O)Nc1ccc(C(=O)N2CCCCC2)cc1,17,-5,2,.,-3,1.2
CC(=O)c1cccc(NC(=O)N2CCCC2C(=O)Nc2ccccc2C)c1 (configuration not stated),15,4,-0.11,-4,4,-0.14
O=C(Cn1nnc(-c2ccc(Cl)cc2)n1)NC1CC2CCC1C2 (configuration not stated),37*,-8,-4.6*,12,15,2.1
CCOC(=O)N1CCN(c2ccc(S(=O)(=O)N(Cc3ccccc3)Cc3ccccc3)cn2)CC1,34*,4,0.64,19,-4,-0.73
Cc1c(C(=O)NCCC2=CCCCC2)oc2ccc(S(=O)(=O)N3CCOCC3)cc12,-12,-2,-4.1*,33,2,-1.6
Cc1ccc(C(C(=O)NC2CCCC2)N2CCc3ccccc32)cc1 (configuration not stated),0,0,1,.,4,.
O=C(c1ccc2c(=O)n(Cc3ccco3)c(=S)[nH]c2c1)N1CCN(Cc2ccccc2)CC1,-4,-9,-6.6*,.,-3,0.46
COc1ccc(C(=O)C(CN2CCCC2)c2ccccc2)cc1 (configuration not stated),-4,16,0.37,11,-2,0.34
O=S(=O)(NC1CCCCCC1)c1ccc(Br)s1,.,.,-4.9*,.,.,-1.1
O=[N+]([O-])c1ccc(OC/C=C2\Oc3ccc([N+](=O)[O-])cc3C2N2CCOCC2)cc1 (configuration not stated),12,-19,-2.2,.,35*,0.7
CC(C)CC(c1nnnn1CCc1ccccc1)N1CCN(C(=O)c2ccco2)CC1 (configuration not stated),2,-2,0.087,1,30*,0.26
O=C(OCC(=O)N1CCN(C(=O)c2ccco2)CC1)c1ccccc1C(=O)c1ccccc1,4,-3,1.1,0,3,-0.94
COc1ccccc1Cc1nc(-c2ccc(Br)o2)no1,-10,6,-2.2,61*,2,.
Cc1c(N2C(=O)/C(=C\c3cccc4ccccc34)SC2=S)c(=O)n(-c2ccccc2)n1C,-2,-8,1.2,.,54*,-0.39
Cc1cc(C(c2nnnn2Cc2ccccc2)N2CCOCC2)c(C)n1-c1ccc2c(c1)OCO2 (configuration not stated),-12,-11,-4.6*,9,17,-0.49
Cc1cc(C)n2nc(SCc3cc(=O)n4c(C)cccc4n3)nc2n1,.,.,.,-11,.,.
O=C(OCc1ccccc1)C1CCCN1C(=O)c1cccs1 (configuration not stated),-6,0,-1.8,11,1,1.1
Clc1ccc(-c2nnc(Sc3nc4ccccc4o3)c3ccccc23)cc1,-8,-12,-4,.,57*,1.2
C=CCN(CC=C)C(=O)C1CC(=O)N(c2ccc(Br)cc2)C1 (configuration not stated),-5,1,0.43,-8,-14,-1.4
Cc1c(C(=O)N2CCc3ccccc3C2)sc2nc(-c3ccccc3)cn12,5,-14,-1.3,67*,47*,-0.29
SMILES,PostGolgi yeast,E coli WT exp,Cav3 T inh,Ecoli tolC,PostGolgi ctrl,Pyk2 oligo antag
CC(=O)Nc1ccc(N2CCCCC2)c(C(=O)Nc2cccc(C)c2)c1,-17,3,-0.62,.,31*,-1.7
CCc1nc(N2CCN(Cc3ccc4c(c3)OCO4)CC2)c2oc3ccccc3c2n1,12,-24,0.042,.,15,-1
O=C(Cn1ccc2ccccc2c1=O)NCCC(=O)NC1CCN(Cc2ccccc2)CC1,-3,8,-0.055,-13,49*,-1.1
Cc1cc(C)cc(NC(=O)CN2CCCN(S(=O)(=O)c3ccc(Br)s3)CC2)c1,1,-20,-3.3,.,42*,-0.33
CS(=O)(=O)N1CC(C(=O)NC2CCCC2)Oc2ccc(Cl)cc21 (configuration not stated),1,8,0.45,.,-3,1
c1ccc2c(CSCCc3ccncc3)cccc2c1,5,2,-1.2,.,21,-0.59
